One may read the IC50 as the point on the concentration scale where inhibition reaches its midpoint.

For one assay, the system named is NCI-H460 cells. The assay can be described thus: Cytotoxicity assay to NCI-H460 human lung carcinoma cells. The class given is cell-based.
Assay [1] has as its target ChT-L site of the proteasome. The experiment in a line: Binding affinity to the ChT-L site of the proteasome. Type of assay: biochemical. The note with it: read-out: IC50, ChT-L site of the proteasome; proteasome source not stated.
Another assay concerns HCT116 cells. The assay can be described thus: Cytotoxicity to HCT116 colon adenocarcinoma cell line. The class given is cell-based. To be noted: Homo sapiens, HCT-116, read-out: HCT116 IC50.
A further assay concerns MDA-MB-468 cells (Her2-). The assay can be described thus: Cell proliferation assay. The class given is cell-based.
A further assay concerns SKBR3 cells (Her2+). The assay can be described thus: Cell proliferation assay. Type of assay: cell-based.
Assay [2] deals with human 20S proteasome ChT-L site (Homo sapiens, UniProt P20618+P28074). The experiment in a line: Proteasome inhibition assay, chymotrypsin-like site, fluorogenic substrate. The class given is biochemical. The essentials: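 Human recombinant 20S proteasome, 3 µg/mL in buffer (100 mM Tris pH 7.5, 0.5 mM EDTA, 0.03% SDS), preincubated 30 min at 37 °C with test compound or 25% DMSO vehicle. Reaction started with site-selective AMC substrate (Suc-LLVY-AMC for ChT-L) and run 30 min at 37 °C. Eleven-point 3-fold series, 1.0 µM–[…] final, in triplicate. Fluorescence read at ex 365/em 450 nm; data scaled to internal controls; IC50 from four-parameter logistic fit.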

In assay [3] the target is human 20S proteasome T-L site (Homo sapiens, UniProt P49720+Q99436). The experiment in a line: Proteasome inhibition assay, trypsin-like site, fluorogenic substrate. The class given is biochemical.
The target in assay [4] is human 20S proteasome C-L site (Homo sapiens, UniProt P28072+Q99436). The assay can be described thus: Proteasome inhibition assay, caspase-like site, fluorogenic substrate. The class given is biochemical.
For a further assay, the system named is MDA-MB-231 cells (Her2-). The experiment in a line: Cell proliferation assay. Type of assay: cell-based. To be noted: read-out: MDA-MB-231 IC50, Table 5.
[5] abbreviates: Homo sapiens, NCI-H460, read-out: NCI-H460 IC50.
The mark [6] stands for this setting: Homo sapiens, MDA-MB-468, read-out: MDA-MB-468 IC50.
[7] abbreviates: Homo sapiens, SK-BR-3, read-out: SKBR3 IC50.

Read-outs that look alike come from different tables or passages of the source. Square brackets hold non-standard residues; d marks the D form. Peptide text beside a SMILES is read from it. * marks the point of attachment. Dolaproine = CO[C@@H]([C@@H]1CCCN1)[C@@H](C)C(=O)O; Dil = CC[C@H](C)[C@H](NC)[C@@H](CC(=O)O)OC; X1 = C[C@@H](N*)[C@@H](O)c1ccccc1; NMeV = CN[C@H](C(=O)O)C(C)C Some results are limits rather than exact numbers.

For `CC(C)CC(NC(=O)C(CCS(C)(=O)=O)NC(=O)C(NC(=O)CCCCCN)C(C)C)C(=O)C1(C)CO1` (stereo not shown) [Analogue 6], the IC50 in the assay with NCI-H460 cells (read-out: NCI-H460 IC50, Table 1, NCI-H460 cell line) amounted to 860 nM; in assay [1], 539 nM.
Regarding `CC(C)C[C@H](NC(=O)CC[C@H](NC(=O)[C@@H](NC(=O)Cc1ccc(N)cc1)C(C)C)C(=O)N[C@@H](CC(C)C)C(=O)[C@@]1(C)CO1)C(=O)[C@@]1(C)CO1` [Analogue 16, (S)-2-((S)-2-(2-(4-Aminophenyl)acetamido)-3-methylbutanamido)-N1,N5-bis((S)-4-methyl1-((R)-2-methyloxiran-2-yl)-1-oxopentan-2-yl)pentanediamide], the IC50 with NCI-H460 cells (setting [5]) came out at 25.3 nM; in the assay with HCT116 cells, 45 nM; in the assay with MDA-MB-468 cells (Her2-) (setting [6]), 33 nM; in the assay with SKBR3 cells (Her2+) (setting [7]), 25 nM; in [2], 90 ± 13 nM; in assay [3], 71.5 nM. This compound also came in with a half-inhibitory concentration (IC50) in assay [4] of more than 1000 nM.
As to `CCCCCC(=O)N[C@H](C(=O)N[C@@H](CCC(=O)N[C@@H](CC(C)C)C(=O)[C@@]1(C)CO1)C(=O)NC(CCS(=O)(=O)c1ccc(N)cc1)C(=O)OC)C(C)C` (stereo partly drawn) [Analogue 17, Methyl 4-((4-aminophenyl)sulfonyl)-2-((S)-2-((S)-2-hexanamido-3-methylbutanamido)-5(((S)-4-methyl-1-((R)-2-methyloxiran-2-yl)-1-oxopentan-2-yl)amino)-5oxopentanamido)butanoate], the IC50 in the assay with NCI-H460 cells (setting [5]) was more than 10000 nM; in the assay on HCT116 cells, 5540 nM; in the assay with MDA-MB-468 cells (Her2-) (setting [6]) it was 1740 nM; in the assay on SKBR3 cells (Her2+) (setting [7]), 2430 nM; in [2] it was more than 1000 nM; in assay [3] it was more than 1000 nM. The same compound returned an IC50 in assay [4] of more than 1000 nM.
Take `CC[C@H](C)[C@@H]([C@@H](CC(=O)N1CCC[C@H]1[C@H](OC)[C@@H](C)C(=O)N[C@H](C)[C@@H](O)c1ccccc1)OC)N(C)C(=O)[C@@H](NC(=O)[C@@H](NC)C(C)C)C(C)C` [MMAE, monomethyl auristatin E, reference compound] (H-[NMeV]V[Dil][Dolaproine]-X1): the IC50 was 0.17 nM in the assay on MDA-MB-468 cells (Her2-) (read-out: MDA-MB-468 IC50, Table 5, Her2- cell); 0.072 nM in the assay on SKBR3 cells (Her2+) (read-out: SKBR3 IC50, Table 5, Her2+ cell); 5 pM with MDA-MB-231 cells (Her2-).

(Values after publication PMC6248884 (European journal of medicinal chemistry, 2018).)
